This is a sample that favours compounds with a hit; in the whole collection about 1.5% have one here.
CSN inh: inhibitors of human CSN-mediated cullin deneddylation; Q92905; Purified CSN, SCF-Nedd8-OG deneddylation, fluorescence polarization; inhibition, % at 12.5 µM; 360,000 tested, 0.38% active; AID 651999;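 active = pattern-corrected inhibition above about 35%, with an unprinted fluorescence ratio check between 0.5 and 1.5, limit read from the data, passing the limit was not always enough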;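 note: 0% = enzyme with substrate and 100% = substrate without enzyme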
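Material: purified human Csn5 enzyme expressed in HEK293T cells / Medium: Tris buffer pH 7.5, NaCl, DTT, Tween-20, trehalose, ovalbumin / Compound dosing: 12.5 µM single point / Schedule: 90 min incubation of compound, enzyme and substrate at room temperature / Signal: fluorescence polarization of the substrate / Control set: no-enzyme wells high, enzyme-with-substrate wells low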
TPT1 inhibitor: blocks Candida albicans tRNA 2'-phosphotransferase; inhibition, % at 5 µM; AID 1962; 300,000 tested, 0.81% active; recombinant caTPT1, FP RNA substrate dephosphorylation;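 active = inhibition above the mean of all tested compounds plus 3 SD, set per screening campaign, cut at about 24% in these data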;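 note: plate controls were DMSO alone for no effect and ferristatin control at 100 nM for full effect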
HNF4A DNA FP: change in binding of human HNF4 alpha to DNA. HNF4a-FITC DNA binding, fluorescence polarization, 1 h. 360,000 tested, 0.3% active. activity change, % at 10 µM. P41235. AID 1224865; in the data active = activity change above about 30%, passing the limit was not always enough
Rpn11 inh: inhibitors of human proteasome Rpn11; O00487; human 26S proteasome, Ub4-pepOG fluorescence polarization; 20S core pre-blocked with epoxomicin; calls only at 20 µM; 360,000 tested, 0.59% active; AID 588493;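 active = inhibition at 20 µM, scaled to each plate's controls, above about 33%, limit read from the data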
Target sequence (O00487 whole entry, looked up): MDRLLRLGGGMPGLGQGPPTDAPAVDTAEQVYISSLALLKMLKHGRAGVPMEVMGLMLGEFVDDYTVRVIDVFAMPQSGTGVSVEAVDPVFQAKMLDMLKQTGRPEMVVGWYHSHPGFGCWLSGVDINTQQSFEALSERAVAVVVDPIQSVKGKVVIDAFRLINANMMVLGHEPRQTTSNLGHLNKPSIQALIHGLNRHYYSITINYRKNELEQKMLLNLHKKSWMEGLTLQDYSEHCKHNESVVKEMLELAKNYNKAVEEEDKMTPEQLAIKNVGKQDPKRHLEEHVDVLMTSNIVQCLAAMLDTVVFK
caTPT1 confirm: TPT1 (C. albicans) inhibition, confirmation; inhibition, % at 5 µM; recombinant caTPT1, fluorescence polarization, RNase T1 coupled; 2,400 tested, 74% active; shares compounds with TPT1 inhibitor;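 active = inhibition above the primary screen limit, the mean inhibition of all tested compounds plus 3 SD, cut at about 25% in these data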
RNase T1 counter: blocks Aspergillus oryzae RNase T1, a TPT1 counter-screen | shares compounds with TPT1 inhibitor | RNase T1 cleavage, fluorescence polarization, 1536-well | inhibition, % at 5 µM | 2,400 tested, 83% active;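 active = inhibition above the solvent-only control well mean plus 3 SD, limit set per screening run, cut at about 23% in these data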;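 note: plate controls were DMSO wells with enzyme for no effect and wells without RNase T1 for full effect; inhibitors block cleavage so intact labeled substrate keeps polarization high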
Target sequence (P00651 whole entry, looked up): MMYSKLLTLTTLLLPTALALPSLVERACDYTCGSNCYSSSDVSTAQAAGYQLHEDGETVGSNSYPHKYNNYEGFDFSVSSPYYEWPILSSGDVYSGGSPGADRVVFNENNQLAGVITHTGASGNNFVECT
Active calls of the source: *; i = inactive; . = no result given; + = active, no number.

SMILES | CSN inh | TPT1 inhibitor | HNF4A DNA FP | Rpn11 inh | caTPT1 confirm | RNase T1 counter
N=c1c(C(=O)NCc2ccco2)cc2c(=O)n3ccccc3nc2n1Cc1ccc(Cl)cc1 | 1 | 21 | 0 | i | . | .
Cc1ccccc1C(C)(O)c1cnc(C)n1Cc1ccccc1 (centres undefined) | -1 | . | -1 | i | . | .
CCOC(=O)[C@@H]1[C@H]2COc3cc(OC)ccc3[C@@H]2N2C(=O)N(c3ccc(F)cc3)C(=O)[C@]12C | -5 | 5 | 0 | i | . | .
CN1CCc2c(sc3c2C(=O)NC(c2cccs2)N3)C1 (centres undefined) | 4 | 34* | 1 | i | 23 | 35*
CCN1CCc2c(sc(NC(=S)NC(=O)c3ccco3)c2C(N)=O)C1 | 9 | 33* | 12 | i | 32* | 42*
Cc1nnc(N/N=C/c2ccccc2F)n1N | 0 | -2 | 0 | i | . | .
O=C(Nc1nc2c(s1)CN(Cc1ccccc1)CC2)c1cccc(S(=O)(=O)N2CCc3ccccc32)c1 | 30 | 125* | 47 | i | 94* | 94*
O=C(NCc1ccccc1)C(=O)NCC1OCCN1S(=O)(=O)c1ccc([N+](=O)[O-])cc1 (centres undefined) | 4 | -2 | 32* | i | . | .
Cc1cc(C)n(-c2nc3ccccc3s2)n1 | -4 | -1 | -2 | i | . | .
COc1ccc(/C=N/n2c(C)nc3c([nH]c4ccccc43)c2=O)cc1CN1CCCC(C)(C)C1 | 7 | -1 | 0 | i | . | .
COc1cccc(C(=O)NC(=O)Nc2cc(C)on2)c1 | -5 | 27* | 0 | i | 12 | 17
CCN1/C(=C/C(C)=O)Sc2ccc(OC)cc21 | 5 | 0 | 3 | i | . | .
COc1ccc(C2=NN(c3nc(-c4ccc(CNC(C)=O)cc4)cs3)C(c3ccco3)C2)cc1 (centres undefined) | 21 | 31* | 15 | i | 11 | 16
O=C1N/C(=C/c2ccc(N3CCOCC3)o2)C(=O)N1c1cccc(Cl)c1 | 7 | 82* | 127 | + | 168* | 166*
CC1=C(C(=O)N2CCCCCC2)CC(CC(=O)NCCCCc2ccccc2)C(=O)N1CCC1=CCCCC1 (centres undefined) | -1 | . | 0 | . | . | .
NS(=O)(=O)c1cccc(NC(=O)CN2CCc3ccccc32)c1 | -1 | -38 | 1 | i | . | .
Cn1cccc1/C=C1\SC(=S)N(Nc2ccccc2)C1=O | 34 | 42* | 58* | . | 72* | 87*
CC(C)C[C@H]1CN([C@@H](Cc2ccc(O)cc2)CN2CCC[C@@H]2CN2C(=O)C(=O)NC[C@@H]2Cc2ccccc2)C(=O)C(=O)N1CC1CCCCC1 | 0 | . | 0 | i | . | .
COc1ccc(C)cc1Nc1n[n+](-c2ccccc2)c(-c2cc([N+](=O)[O-])cc(OC)c2O)s1 | 73 | 24* | 207 | . | 120* | 120*
Oc1c(C=NCc2ccc(F)cc2)[nH]c2ccc(Br)c(Cl)c12 | . | 54* | . | . | 97* | 104*
O=C(O)c1cc(Cl)ccc1-c1ccc(/C=C/c2cc(C(F)(F)F)[nH]c(=O)n2)o1 | -90 | 62* | 76 | . | 85* | 91*
Cn1c(N/N=C/c2cc3ccccc3nc2Cl)nc2ccccc21 | 11 | 69* | 60* | i | 10 | 19
N#C/C(=C\c1ccc(N2CCOCC2)cc1)c1ccccc1 | 6 | 3 | 0 | i | . | .
NNC(=O)c1oc2nc(-c3ccco3)cc(-c3ccco3)c2c1N | -1 | 66* | 10 | i | 48* | 61*
N#CC1=C(N)OC2=C(CC/C2=C\c2ccccc2Cl)C1c1ccccc1Cl (centres undefined) | 70 | 67* | 81 | . | 81* | 89*
SMILES | CSN inh | TPT1 inhibitor | HNF4A DNA FP | Rpn11 inh | caTPT1 confirm | RNase T1 counter
CCOC(=O)c1sc2cc([N+](=O)[O-])cc(SCC(=O)OC)c2c1N | 15 | 29* | 14 | i | 35* | 49*
Cc1ccc(NC(=O)c2ccc(NCCN)c([N+](=O)[O-])c2)cc1Cl | -2 | -1 | 8 | i | . | .
CCSc1nc(-c2ccccc2)cc(=O)[nH]1 | -3 | . | 1 | i | . | .
Cc1ccc(NC(=O)c2ccc(NCCc3ccccc3)c([N+](=O)[O-])c2)cc1F | 118 | 59* | 54* | . | 108* | 113*
COc1ccc(N2CCN(C(=O)c3ccc4c(c3)NC(=O)C(CSCc3c(F)cccc3Cl)N4)CC2)cc1 (centres undefined) | . | 66* | . | . | 12 | 19
CCOCCCNC(=O)/C(C#N)=C/c1ccc(-c2ccc(S(=O)(=O)N3CCOCC3)cc2)o1 | -3 | 4 | 3 | i | . | .
COc1cccc(-c2ccc(SCC(=O)NCCc3ccccc3)nn2)c1 | -5 | 54* | 1 | i | 3 | 6
COc1ccccc1/C=N\NC(=O)c1c(C)nc2ccc(Cl)cn12 | -3 | . | 1 | i | . | .
COc1ccc(N/C=C\C(=O)c2ccc(Br)cc2)cc1OC | 53* | 34* | 123 | . | 50* | 60*
CCN(CC)c1ccc(/C=C/c2cc(-c3ccccc3)c3ccccc3n2)cc1 | 92 | 94* | 99 | . | 87* | 90*
Cn1cc(C(=O)c2ccc(Cl)cc2Cl)cc1C(=O)O | -2 | 3 | 2 | i | . | .
CSc1nsc(/C=C/Nc2ccc(O)cc2C)c1C#N | 17 | 26* | 111 | . | 22 | 33*
CCCCCCN1CC(=O)N2[C@@H](Cc3c([nH]c4ccccc34)C2(C)C)C1=O | 1 | 4 | -3 | i | . | .
CN1CCc2c(sc3c2C(=O)NC(c2ccc(-c4cccc(Cl)c4)o2)N3)C1 (centres undefined) | 44* | 115* | 71* | . | 111* | 117*
Cc1cc(C)c2cc3c(N)c(C(=O)N4CCc5ccccc5C4)sc3nc2c1 | 5 | 26* | 9 | i | 21 | 37*
O=c1c(/C=C(\O)c2ccc(F)cc2)nc2ccccc2n1-c1ccccc1 | 12 | 62* | 20 | . | 79* | 75*
Cn1c(=O)c2cc(NC(=O)NCCc3cccs3)ccc2n1-c1ccc(C(C)(C)C)cc1 | -3 | . | -2 | i | . | .
COc1ccc(NC(=O)Nc2c(C)noc2-c2ccccc2)cc1 | 6 | 42* | -1 | i | 6 | 11
CC(C)C(C(=O)O)N1C(=O)/C(=C/C=C/c2ccco2)SC1=S (centres undefined) | 61 | 83* | -24 | . | 88* | 64*
N#C/C(=C\c1ccc(N2CCOCC2)o1)c1ccccc1 | 8 | 67* | 78* | . | 138* | 137*
CC1CCN(C(=O)COc2ccc3ccccc3c2Br)CC1 | 3 | -1 | -1 | i | . | .
CCN(CC)C(=O)c1nc[nH]c1C(=O)N(CC)CC | 0 | . | -1 | i | . | .
CCCC1NC(=O)c2cccnc2-n2c1nc1ccc(Cl)cc1c2=O (centres undefined) | 5 | . | 3 | i | . | .
Cc1ccc(S(=O)(=O)NNc2nnc(C)c(=O)[nH]2)cc1 | 6 | 51* | -8 | i | 3 | 6
Cc1ccc(C)c(NC(=O)C(OC(=O)c2ccc(NC(=O)CC#N)cc2)c2ccccc2)c1 (centres undefined) | 6 | 12 | 10 | i | . | .
Cc1cc(C)cc(OCCN2CCOCC2)c1 | -2 | -2 | 1 | i | . | .
